Measurements published in ChEMBL document CHEMBL1123409, “Analogues of platelet activating factor. 4. Some modifications of the phosphocholine moiety” (J Med Chem, 1986).

How the values were obtained:
[1] = organism: Oryctolagus cuniculus; assay: The maximum aggregation response observed at 1.8e-4 M concentration of the compound; type: functional
[2] = system: Rattus norvegicus; assay: Intravenous dose required to decrease mean arterial blood pressure (MABP) 50 mm Hg; type: functional
Procedure, shortened: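 Spontaneously hypertensive rats, dosed intravenously. The dose that lowers mean arterial blood pressure by 50 mm Hg is read from the dose-response curve.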

[3] = The ratio of (MABP / Platelet EC 50) x 10^-8
[4] = organism: Oryctolagus cuniculus; assay: The maximum aggregation response observed at 1e-5 M concentration of the compound; type: functional
[5] = organism: Oryctolagus cuniculus; assay: The maximum aggregation response observed at 1.6e-4 M concentration of the compound; type: functional
[6] = organism: Oryctolagus cuniculus; assay: Effective concentration required to produce 50% of maximum aggregation of platelets; type: functional, organism-based
Procedure, shortened: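 Aggregation tested in rabbit platelet-rich plasma. In each experiment, a dose-response curve was built from six to eight doses spanning 10^-9 to 10^-4 M, with three to four replicates per dose level. EC50 is the molar concentration giving 50% of that analogue's own maximum aggregation response.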

[7] = organism: Oryctolagus cuniculus; assay: The maximum aggregation response observed at 5e-5 M concentration of the compound; type: functional
[8] = The ratio of (MABP / Platelet EC 50) x 100; type: functional
[9] = organism: Oryctolagus cuniculus; assay: The maximum aggregation response observed at 1e-6 M concentration of the compound; type: functional
[10] = organism: Oryctolagus cuniculus; assay: The maximum aggregation response observed at 6.8e-6 M concentration of the compound; type: functional
[11] = organism: Oryctolagus cuniculus; assay: The maximum aggregation response observed at 1.7e-4 M concentration of the compound; type: functional
[12] = organism: Oryctolagus cuniculus; assay: The maximum aggregation response observed at 1.7e-4M concentration of the compound; type: functional
[13] = organism: Oryctolagus cuniculus; assay: The maximum aggregation response observed at 1.48e-5 M concentration of the compound; type: functional

Structure (SMILES)	Dose [2] [µg/kg]	Ratio [3]	further results
CCCCCCCCCCCCCCCCOCC(COP(=O)([O-])OCCCC[N+](C)(C)C)OC(C)=O (stereo not given)	4.84	0.65	Max aggregation response [1]: 68
CCCCCCCCCCCCCCCCOCC(COP(=O)([O-])OC(C)C[N+](C)(C)C)OC(C)=O (stereo not given)	1.16	0.28	Max aggregation response [4]: 74
CCCCCCCCCCCCCCCCOCC(COP(=O)([O-])OCCCCCCCCCC[N+](C)(C)C)OC(C)=O (stereo not given)	>4000		Max aggregation response [5]: 18; EC50 [6]: 59 µM
CCCCCCCCCCCCCCCCCCOCC(COP(=O)([O-])CC[N+](C)(C)C)OC(C)=O (stereo not given)	76.54	3.83	Max aggregation response [4]: 82
CCCCCCCCCCCCCCCCOCC(COP(=O)([O-])OCC(c1ccccc1)[N+](C)(C)C)OC(C)=O (stereo not given)	3.93		Max aggregation response [7]: 69; Ratio [8]: 0.06
CCCCCCCCCCCCCCCCOCC(COP(=O)([O-])OCCC[N+](C)(C)C)OC(C)=O (stereo not given)	1.43	0.57	Max aggregation response [9]: 65
CCCCCCCCCCCCCCCCOCC(COP(=O)([O-])Oc1cccc(C[N+](C)(C)C)c1)OC(C)=O (stereo not given)	1.36	0.23	Max aggregation response [7]: 64
CCCCCCCCCCCCCCCCOCC(COP(=O)([O-])OCC[N+](C)(C)C)OC(C)=O (stereo not given) [PLATELET ACTIVATING FACTOR]	1.25	0.47	Max aggregation response [10]: 71
CCCCCCCCCCCCCCCCOCC(COP(=O)([O-])OCCCCCC[N+](C)(C)C)OC(C)=O (stereo not given)	164.9	0.06	Max aggregation response [11]: 35; EC50 [6]: 27 µM
CCCCCCCCCCCCCCCCOCC(COP(=O)([O-])OCC(C)[N+](C)(C)C)OC(C)=O (stereo not given)	0.15	0.47	Max aggregation response [9]: 66
CCCCCCCCCCCCCCCCOCC(COP(=O)([O-])OCCCCCCCC[N+](C)(C)C)OC(C)=O (stereo not given)	>4000		Max aggregation response [12]: 41; EC50 [6]: 37 µM
CCCCCCCCCCCCCCCCCCOCC(COP(=O)([O-])OCCCC[N+](C)(C)C)OC(C)=O (stereo not given)	15.85	0.36	Max aggregation response [4]: 71
CCCCCCCCCCCCCCCCCCOCC(COP(=O)([O-])OCC[N+](C)(C)C)OC(C)=O (stereo not given)	3.17	1.34	Max aggregation response [13]: 75
